DDE Tn7 FP inh = inhibitors of Tn7 peptide binding to human fibrin DD(E). P02675. AID 720508. FP displacement of FITC-Tn7 peptide from fibrin DD(E); 0% = median of compound wells per plate. inhibition, % at 8.3 µM. 0.13% of 370,000 active;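 active = inhibition above the mean of compounds falling within the control limits plus 3 SD of them, cut at about 14% in these data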;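 also: 0% = plate median of compound wells and 100% = 10 µM Aha-Tn7 peptide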
Target sequence (P02675 whole entry, looked up): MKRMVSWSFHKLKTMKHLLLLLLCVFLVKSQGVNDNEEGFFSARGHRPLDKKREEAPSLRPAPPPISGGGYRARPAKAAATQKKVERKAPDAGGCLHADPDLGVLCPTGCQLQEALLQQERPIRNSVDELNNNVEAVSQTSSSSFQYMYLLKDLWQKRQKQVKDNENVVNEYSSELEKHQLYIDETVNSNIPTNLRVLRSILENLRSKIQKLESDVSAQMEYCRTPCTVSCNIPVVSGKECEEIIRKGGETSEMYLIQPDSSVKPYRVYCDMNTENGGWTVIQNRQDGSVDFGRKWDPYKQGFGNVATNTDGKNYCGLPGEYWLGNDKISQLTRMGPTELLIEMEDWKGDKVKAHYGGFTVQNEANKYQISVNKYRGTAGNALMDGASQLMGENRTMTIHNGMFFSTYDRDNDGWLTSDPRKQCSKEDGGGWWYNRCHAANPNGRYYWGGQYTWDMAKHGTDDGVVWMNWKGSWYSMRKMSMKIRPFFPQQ
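Test system – human fibrin DD(E) · Times – 10 min preincubation, 3 h with tracer, room temperature · Detection – fluorescence polarization of the labelled Tn7 tracer · Measure – percent inhibition normalized to high-control wells · Benchmarks – high control wells with 10 µM unlabelled Aha-Tn7 peptide (full inhibition) · Repeats – singlicate testing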
DDE Tn6 FP inh = DD(E)-Tn6 binding inhibition, primary FP screen. P02675. Fibrin DD(E) TRITC-Tn6 fluorescence polarization displacement. inhibition, % at 8.3 µM. 0.21% of 370,000 active;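 active = inhibition above a per-campaign cutoff: mean of compounds within control limits plus 3 SD, cut at about 15% in these data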;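 also: 0% = median of all compound wells on the plate and 100% = blocking peptide control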
NRP1-CendR mod = alters CendR peptide binding to human NRP-1; FAM-RPARPAR peptide binding to NRP-1, fluorescence polarization; inhibition, % at 25 µM; 0.85% of 360,000 active;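 active = inhibition or corrected inhibition above about 18%, plus a signal ratio from 0.5 to 1.5, limit read from the data, passing the limit was not always enough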
aDG glyco up = increases alpha dystroglycan glycosylation. Pro5-aDG cells, alpha-DG glycosylation AlphaScreen (IIH6); 0% Pro5, 100% B10-LARGE cell signal. 0.22% of 360,000 active. activation, % at 10 µM;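 active = activation of at least 8% versus controls, or a plate z-score of at least 8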;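 also: Pro5 are CHO cells carrying HIG-tagged alpha-DG that lacks glycosylation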
Tn7 DDE conf = confirmation of inhibitors of Tn7 binding to human fibrin DD(E); FP displacement of TRITC-Tn7 peptide from DD(E); 0% set at plate's compound-well median; AID 720628; inhibition, % at 8.3 µM; 5% of 460 active; shares compounds with DDE Tn7 FP inh;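 active = inhibition above the campaign cutoff, the mean of compounds within control limits plus 3 SD, cut at about 14% in these data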;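 also: 100% = median FP of high control wells holding Aha-Tn7 inhibitor peptide; displacers lower polarization since freed probe rises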
Tn7 DDE ctr = DD(E)-Tn7 binding inhibition, counter-screen; shares compounds with DDE Tn7 FP inh; fibrin DD(E), TRITC-Tn7 probe displacement, fluorescence polarization; inhibition, % at 8.3 µM; 3% of 460 active; AID 720633;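 active = inhibition above the cutoff, the mean of compounds lying between the control bounds plus 3 SD of those compounds, cut at about 17% in these data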;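 also: 0% = median of compound sample wells and 100% = excess unlabeled Aha-Tn7 peptide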
Numbers without * were called inactive. Most compounds without a hit are left out; they make up all but 1.3% or so of the library.

Results for C=CCN1[C@@H](CC(C)C)COc2cccc(F)c2S1(=O)=O ?
DDE Tn7 FP inh: 4.8; DDE Tn6 FP inh: 2.2

How did CC(=O)Nc1cc(-c2ccccc2CN(C)C)cn2c(-c3ccc(C(C)=O)cc3)cnc12 do in these assays?
DDE Tn7 FP inh: 3.1; DDE Tn6 FP inh: -0.6; NRP1-CendR mod: -4.4; aDG glyco up: 0.1

What do the screens show for `O=C1CCC[C@H]2C[C@H](NCCc3ccncc3)CC[C@]23CCCN13`?
DDE Tn7 FP inh: -0.9; DDE Tn6 FP inh: -0.9

How did O=C(C1CCN(c2ncnc3c2sc2cccc(F)c23)CC1)N1CCN(Cc2ccccc2)CC1 do in these assays?
DDE Tn7 FP inh: -3.5; DDE Tn6 FP inh: 4.8

Results for O=C(c1cccc(F)c1)N1CCCC(c2nc(-c3cccs3)no2)C1 (configuration not stated) ?
DDE Tn7 FP inh: 15.3*; DDE Tn6 FP inh: 0.0; Tn7 DDE conf: 2.8; Tn7 DDE ctr: -1.7

What do the screens show for `O=C(NCCNS(=O)(=O)c1ccccc1)N1CCOCC1`?
DDE Tn7 FP inh: 14.9*; DDE Tn6 FP inh: -1.4; NRP1-CendR mod: 5.9; aDG glyco up: -0.2; Tn7 DDE conf: 1.5; Tn7 DDE ctr: 4.1

Results for O=C(O)C1C2CCC1C(O)C2 (configuration not stated) ?
DDE Tn7 FP inh: 17.1*; DDE Tn6 FP inh: 9.8; NRP1-CendR mod: 6.6; aDG glyco up: -0.1; Tn7 DDE conf: 0.8; Tn7 DDE ctr: 1.9

How did CCOC(=O)C1=CCN(S(=O)(=O)c2cccc(Cl)c2)C1c1cccc(Cl)c1 (configuration not stated) do in these assays?
DDE Tn7 FP inh: 15.6*; DDE Tn6 FP inh: -0.8; Tn7 DDE conf: -4.6; Tn7 DDE ctr: -9.1

What do the screens show for `O=c1[nH]nc(-c2ccc([N+](=O)[O-])o2)c(=O)[nH]1`?
DDE Tn7 FP inh: 1.6; DDE Tn6 FP inh: 0.5; NRP1-CendR mod: 12.7; aDG glyco up: -0.2

How did O=C(Nc1ccc(F)cc1F)Nc1sccc1-c1nc2ccccc2s1 do in these assays?
DDE Tn7 FP inh: 15.3*; DDE Tn6 FP inh: -0.8; NRP1-CendR mod: -21.9; aDG glyco up: 0.3; Tn7 DDE conf: 8.1; Tn7 DDE ctr: 1.2

How did COc1ccc(S(=O)(=O)N2CCOCC2)cc1NC(=O)c1ccc(OC(F)F)cc1 do in these assays?
DDE Tn7 FP inh: 15.1*; DDE Tn6 FP inh: -5.1; NRP1-CendR mod: -8.0; aDG glyco up: 0.2; Tn7 DDE conf: -7.1; Tn7 DDE ctr: -11.5

Results for CCn1c(=O)cc(SCC(=O)Nc2cccnc2)c2ccccc21 ?
DDE Tn7 FP inh: 14.0*; DDE Tn6 FP inh: -2.3; NRP1-CendR mod: 1.0; aDG glyco up: -0.1; Tn7 DDE conf: 2.3; Tn7 DDE ctr: -1.1

Results for CC(=O)Nc1ccc(N2C(=O)c3cccc4c(O)ccc(c34)C2=O)cc1 ?
DDE Tn7 FP inh: 20.1*; DDE Tn6 FP inh: 4.4; NRP1-CendR mod: 144.0; aDG glyco up: 0.2; Tn7 DDE conf: 4.6; Tn7 DDE ctr: 6.9

What do the screens show for `CC(C)(C)OC(=O)N1CCCC(C(=O)Nc2ccc(C(=O)NCc3ccccc3)cc2)C1` (configuration not stated)?
DDE Tn7 FP inh: 2.6; DDE Tn6 FP inh: -1.9; NRP1-CendR mod: -6.9; aDG glyco up: 0.5

What do the screens show for `COc1ccccc1NC(=O)c1cc(S(=O)(=O)N2CCCC2)cn1C`?
DDE Tn7 FP inh: 15.1*; DDE Tn6 FP inh: 4.2; NRP1-CendR mod: -3.6; aDG glyco up: -0.3; Tn7 DDE conf: -4.6; Tn7 DDE ctr: -6.0

Results for COc1ccc([C@H]2N[C@]3(CCCN(Cc4ccc(C(F)(F)F)cc4)C3=O)[C@H]3C(=O)N(Cc4ccccc4)C(=O)[C@@H]23)cc1 ?
DDE Tn7 FP inh: 16.6*; DDE Tn6 FP inh: 0.2; NRP1-CendR mod: 5.5; aDG glyco up: 0.0; Tn7 DDE conf: 7.8; Tn7 DDE ctr: 6.6

What do the screens show for `Cc1noc(NC(=O)c2ccccc2Cl)c1C#N`?
DDE Tn7 FP inh: -0.1; DDE Tn6 FP inh: -4.7; NRP1-CendR mod: 5.1; aDG glyco up: 0.1

How did CCCCN(C)C(=O)CSc1nnc(-c2cc(OC)c(OC)c(OC)c2)o1 do in these assays?
DDE Tn7 FP inh: -3.6; DDE Tn6 FP inh: 0.5

What do the screens show for `NS(=O)(=O)c1ccc(N/N=C/c2cn(-c3ccccc3)nc2-c2cccs2)cc1`?
DDE Tn7 FP inh: 14.5*; DDE Tn6 FP inh: -6.2; NRP1-CendR mod: 29.9*; aDG glyco up: 0.7; Tn7 DDE conf: 8.0; Tn7 DDE ctr: 1.1

What do the screens show for `Cc1cccn2c(=O)c(/C=C(\C#N)C(=O)NCc3ccccc3)c(N3CCC(C(N)=O)CC3)nc12`?
DDE Tn7 FP inh: 16.2*; DDE Tn6 FP inh: 5.2; NRP1-CendR mod: 11.2; aDG glyco up: -0.1; Tn7 DDE conf: 6.3; Tn7 DDE ctr: 2.0

How did CCCCCCn1c(=O)[nH]c2nc3cc(N)c(C)cc3nc2c1=O do in these assays?
DDE Tn7 FP inh: 30.4*; DDE Tn6 FP inh: -10.7; NRP1-CendR mod: 134.3; aDG glyco up: -0.6; Tn7 DDE conf: -0.4; Tn7 DDE ctr: 6.6

What do the screens show for `COc1ccc(S(=O)(=O)N2CCOCC2)cc1NC(=O)CCOc1ccc(C(C)(C)C)cc1`?
DDE Tn7 FP inh: 14.7*; DDE Tn6 FP inh: 3.6; NRP1-CendR mod: -11.1; aDG glyco up: 1.6; Tn7 DDE conf: 6.1; Tn7 DDE ctr: -3.2

Results for Cc1ccc(OCC(=O)Nc2cccc(S(=O)(=O)N3CCCCC3)c2)c([N+](=O)[O-])n1 ?
DDE Tn7 FP inh: -2.6; DDE Tn6 FP inh: -5.4; NRP1-CendR mod: -1.0; aDG glyco up: 0.0

How did CC(C)c1ccc([C@@H]2O[C@H](CCc3ccccc3)CC3=C2C(=O)OC(C)(C)O3)cc1 do in these assays?
DDE Tn7 FP inh: 3.3; DDE Tn6 FP inh: -7.8; NRP1-CendR mod: 14.6; aDG glyco up: 0.0

What do the screens show for `COc1ccc(NC(=O)Nc2nnc(C(C)(C)C)s2)cc1`?
DDE Tn7 FP inh: -4.1; DDE Tn6 FP inh: -1.9; NRP1-CendR mod: 0.4; aDG glyco up: 0.1

Results for CCOC(=O)C1=CCN(S(=O)(=O)c2ccc(C)cc2)C1c1cccc(Cl)c1 (configuration not stated) ?
DDE Tn7 FP inh: -4.6; DDE Tn6 FP inh: -1.4; NRP1-CendR mod: 8.9; aDG glyco up: -0.1

How did O=C(CSc1nnc(NC(=O)C2CC(=O)N(c3ccc(F)cc3)C2)s1)NC1CCCC1 (configuration not stated) do in these assays?
DDE Tn7 FP inh: 13.9*; DDE Tn6 FP inh: 10.3; NRP1-CendR mod: -9.6; aDG glyco up: 0.3; Tn7 DDE conf: 9.0; Tn7 DDE ctr: 3.9

What do the screens show for `COc1ccc(CCC(=O)N2CCN(c3ccccc3)CC2)cc1OC`?
DDE Tn7 FP inh: 15.3*; DDE Tn6 FP inh: 1.4; NRP1-CendR mod: 3.9; aDG glyco up: -0.1; Tn7 DDE conf: -2.8; Tn7 DDE ctr: -14.4
